The source made the active and inactive calls. The calls are words filed in the database; no cut-off is given here.
Columns and labels:
PC-12 [1] = assay: Inhibition of H2O2-induced decrease in Na+/K+ ATPase activity in rat PC12 cells assessed as increase in inorganic phosphate liberation using ATP as substrate at 50 uM after 1 hr by colorimetric analysis in presence H2O2; assay type: cell-based
Procedure, shortened: (§1)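 Adherent PC12 cells exposed 1 h to 50 µM compound, either alone or together with 100 µM H2O2, then harvested. ATPase assayed in two parallel runs, total and ouabain-insensitive. Inorganic phosphate formed in 30 min quantified colorimetrically; Na+/K+-ATPase activity taken as the difference without versus with ouabain. Triplicate experiments; means ± SEM, Student t-test.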

PC-12 [2] = assay: Effect on Na+/K+ ATPase activity in rat PC12 cells assessed as inorganic phosphate liberation using ATP as substrate at 50 uM after 1 hr by colorimetric analysis; assay type: cell-based; procedure, shortened: as §1
PC-12 [3] = assay: Neuroprotective activity against H2O2-induced oxidative stress in rat PC12 cells assessed as increase in cell viability at 0.1 to 150 uM treated for 6 hrs prior to H2O2 addition measured after 18 hrs by Synergy Hybrid H1 reader analysis; assay type: functional, cell-based
Procedure, shortened: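 PC12 cells pretreated 6 h with test agent (0.1, 1, 10, 50, 100, 150 µM), then 100 µM H₂O₂ added for a further 18 h. Untreated cells set as 100% survival; H₂O₂-only cells as injury control. Cells then harvested for viability assay. Triplicate runs over three separate culture batches; means ± SEM, Student t-test, p < 0.05.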

PC-12 [4] = assay: Neuroprotective activity against H2O2-induced oxidative stress in rat PC12 cells assessed as increase in cell viability treated for 6 hrs prior to H2O2 addition measured after 18 hrs by Synergy Hybrid H1 reader analysis; assay type: functional, cell-based
Procedure, shortened: (§2)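 PC12 cells pretreated 6 h with compound at 0.1, 1, 10, 50, 100 or 150 µM, then challenged with 100 µM H2O2 for a further 18 h. Untreated cells served as 100% survival. Cells harvested for viability assay. Triplicates with three separate culture batches; means ± SEM, Student t-test, p<0.05.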

PC-12 [5] = assay: Neuroprotective activity against H2O2-induced oxidative stress in rat PC12 cells assessed as increase in cell viability at 0.1 to 10 uM treated for 6 hrs prior to H2O2 addition measured after 18 hrs by Synergy Hybrid H1 reader analysis; assay type: functional, cell-based; procedure, shortened: as §2

Row | Structure (SMILES) | inhibition (PC-12 [1]) | Activity (PC-12 [2]) | Activity (PC-12 [3]) | Activity (PC-12 [4]) | Activity (PC-12 [5])
1 | C[C@]12CCCC[C@@]1(O)C(=O)C=C2c1ccco1 | Active | inactive | Active |  | 
2 | C[C@]12CCCC[C@@]1(O)C(=O)C[C@H]2c1ccco1 | Active | inactive |  | Dose-dependent effect | 
3 | C[C@]12CCCC[C@@]1(O)OC(=O)C=C2c1ccoc1 | Active | inactive |  | Dose-dependent effect | 
4 | C[C@]12CCCC[C@H]1C(=O)C=C2c1ccoc1 | Active | inactive |  | Dose-dependent effect | Active
5 | C[C@]12CCCC[C@@]1(O)C(=O)CC2c1ccoc1 (single isomer, unassigned) |  | inactive | Active |  | 
6 | C[C@]12CCCC[C@@]1(O)C(=O)C=C2c1ccoc1 |  | inactive |  | Dose-dependent effect | Active

Source: ChEMBL document CHEMBL2331371, “Natural products inspired synthesis of neuroprotective agents against H₂O₂-induced cell death” (Bioorg Med Chem Lett, 2013)
